A number with no mark means an inactive call. Inconclusive results are not listed. Calls of active or inactive are those of the source.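 The calls were made as follows, unless noted: active = cell viability at or below a set limit in both duplicate runs, the limit being the all-compound median minus 4 SD (cut at about 23% in these data, passing the limit was not always enough); inconclusive = no clear call, values can overlap the other calls; inactive = the rest.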

The nature of assay [1]: OD615 S. cerevisiae growth inhibition, permissive medium, pilot counter-assay, permissive growth control for S. cerevisiae lifespan shortening project (AID 705;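 active = growth inhibition above 25% in both replicates, a cutoff set 3 SD above the mean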). The note with it: OD615, 24 h, at 10 µM, stronger effect = higher value. A digest of the protocol: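 System: S. cerevisiae with engineered DeaD lifespan system. Medium: SC raffinose/galactose permissive medium. Doses: single compound dose of 10 µM, 0.25% DMSO final. Schedule: 24 h exposure, 30 °C. Measured by: OD615 turbidity read. Read-out: growth inhibition.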

Assay [2] can be described thus: Restrictive medium S. cerevisiae growth inhibition, OD615, pilot screen of yeast lifespan reduction project, restrictive growth control (AID 706;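 active = growth inhibition above a set limit, 3 SD over mean compound inhibition, in both replicates, cut at about 43% in these data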;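 also: modified DeaD lifespan yeast strain shifted to restrictive glucose medium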). Conditions: OD615, 48 h, at 10 µM, stronger effect = higher value. A digest of the protocol:
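Assay system – genetically modified Saccharomyces cerevisiae, DeaD replicative lifespan assay strain · Medium – CSMM-D glucose medium · Doses – 10 µM compound, 0.25% DMSO · Times – 4 h pre-incubation, 48 h exposure at 30 °C · Signal – optical density at 615 nm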

Assay [3] can be described thus: viability gain of MRP-1-high H69AR cells under doxorubicin, pilot screen, MRP-1 activator project, CellTiter-Glo, duplicate (AID 807;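 active = viability increase at or above a cutoff of the median across tested compounds plus 3 SD, cut at about 8.5% in these data, passing the limit was not always enough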;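 also: compound pretreatment 18-22 h then 72 h combined with doxorubicin; 0% = doxorubicin alone and 100% = vehicle without doxorubicin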). Conditions: H69AR viability with doxorubicin, CellTiter-Glo luminescence; at 10 µM; stronger effect = higher value. In general terms: In ATP-based viability assays light output follows the ATP content of the culture.
Assay [4] in a line: growth suppression of beta-catenin knockout HCT116, pilot screen, human colon tumor cells (AID 823).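 Also: 0% = wells killed by 20 µM Hyamine and 100% = untreated DMSO cell wells.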 Conditions: CellTiter-Glo, 60 h, at 10 µM, stronger effect = lower value.
Assay [5] is described as follows: inhibitors of the yeast RAM network, pilot screen, dse1pr::URA3 reporter, 5-FOA selection (AID 869;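 active = inhibition over a set limit, the all-compound mean plus 3 SD, in both replicate runs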;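 also: 0% = DMSO wells with no growth and 100% = 10 µM 1-NA-PP1 with full growth; RAM network block rescues cells from 5-FOA so hits raise OD615 growth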). The note with it: S. cerevisiae dse1pr::URA3 5-FOA growth, OD615, 2 d; at 10 µM; stronger effect = higher value; strain carries analog-sensitive mutant Cbk1 kinase.
Assay [6] in a line: RAM signaling pathway blockade in yeast – S. cerevisiae, Pdr1DBD-CYC8 efflux-inhibited sensitized strain, primary screen (AID 1298;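 active = RAM network inhibition above 8.4% in each of two replicates, 3 SD over the compound average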;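 also: 0% = DMSO untreated cells without growth and 100% = 10 µM 1-NA-PP1 full growth; higher means more yeast growth rescued from 5-FOA killing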). Conditions: S. cerevisiae cbk1-as DSE1-URA3 strain, 5-FOA growth OD615, 2 d; at 50 µM; stronger effect = higher value.

In the case of `CCn1nc(CC(=O)Nc2ccc(-n3cnnn3)c(C)c2)c2ccccc2c1=O`, the growth inhibition in assay [1] was -14.8%; in assay [2], -10.9%. Also, in assay [3], the viability increase was -4.37%. In addition, the viability (commonly a read-out of living cells in per cent, often relative to untreated cells) in assay [4] was 90.3%. For the same compound, the inhibition (usually the change of the read-out against control, counted positive when it falls) in assay [5] is 0.6%. Further, in assay [6], the RAM network inhibition was 5.97%.

For the compound `CN(C)CCCNC(=O)CC(c1ccc(F)cc1)c1ccco1` (stereo unspecified), the growth inhibition in assay [1] was -28.8%; in assay [2], 0.42%. Also, the viability increase in assay [3] is -2.97%. Besides, the viability in assay [4] was 77.9%. For the same compound, the inhibition in assay [5] was 0.69%. Moreover, the RAM network inhibition in assay [6] is 5.45%.

On to `CC(=O)NCCN=Cc1sc2ccccc2c1O`, for which the growth inhibition in assay [1] is -8.43%; in assay [2], -2.56%. The viability increase in assay [3] was -2.42%. Besides, the viability in assay [4] is 92.6%. For the same compound, the inhibition in assay [5] is -0.315%. In addition, the RAM network inhibition in assay [6] is -0.37%.

Regarding `Cc1cc(C)c(C#N)c(=N)o1`, the figures for the growth inhibition in assay [1] and in assay [2] were 23.3% and 20.7%, respectively. The viability increase in assay [3] is -3.83%. Further, in assay [4], the viability is 87.2%. In addition, the inhibition in assay [5] was 1.2%. Besides, in assay [6], the RAM network inhibition is 8.54%.

For the compound `O=C(COCCOCC(=O)N(c1ccccn1)C1CCCCC1)N(c1ccccn1)C1CCCCC1`, the results for the growth inhibition in assay [1] and in assay [2] were -12.8% and -7.35%, respectively. In assay [3], the viability increase was -2.48%. In addition, the viability in assay [4] was 92.3%. Besides, in assay [5], the inhibition was 1.31%. Besides, in assay [6], the RAM network inhibition is 8.62%.

Take `Cc1cc(C)nc(NS(=O)(=O)c2ccc(NC(=O)c3cccs3)cc2)n1`: the growth inhibition was -11.4% in assay [1] and -2.39% in assay [2]. Besides, the viability increase in assay [3] was -2.29%. Further, in assay [4], the viability was 97.7%. In assay [5], the inhibition is 0.89%. Further, in assay [6], the RAM network inhibition is 0.21%.

With `CCC(=O)c1cn(CC(=O)NCC2CCCO2)c2ccccc12` (stereo unspecified), the values for the growth inhibition in assay [1] and in assay [2] were 0.725% and 12.5%, respectively. The viability increase in assay [3] is -3.8%. Besides, the viability in assay [4] is 96.7%. The inhibition in assay [5] was 2.02%. Further, the RAM network inhibition in assay [6] is 1.98%.

As to `COc1cc(OC)cc(C(=O)Nc2cc(NC(=O)c3ccco3)ccc2OC)c1`, the growth inhibition in assay [1] is -15.4%; in assay [2], 3.21%. Also, the viability increase in assay [3] is -5.63%. For the same compound, the viability in assay [4] was 88.8%. Further, the inhibition in assay [5] is 1.21%. The RAM network inhibition in assay [6] is 2.66%.

Consider `c1ccc(Nc2nc(N3CCCCC3)nc(N3CCNCC3)n2)cc1`, for which the growth inhibition is -9.86% in assay [1] and -6.95% in assay [2]. Moreover, the viability increase in assay [3] is -8.19%. The viability in assay [4] was 3.71% (active). Moreover, the inhibition in assay [5] is 0.98%. In addition, the RAM network inhibition in assay [6] was 3.63%.

Consider `CC1(C)Cc2nc(-c3ccccc3)n3cnnc3c2CO1`, for which the growth inhibition was -8.06% in assay [1] and -4.3% in assay [2]. Also, the viability increase in assay [3] was -1.77%. Also, the viability in assay [4] is 102%. Besides, the inhibition in assay [5] was 0.36%. Also, in assay [6], the RAM network inhibition is 4.42%.

Turning to `Cn1c(Cn2c(=O)sc3ccccc32)nnc1SCc1ccc(F)cc1`, the growth inhibition in assay [1] is -7.12%; in assay [2], -5.41%. Moreover, the viability increase in assay [3] was -4.85%. Also, the viability in assay [4] was 23.7% (active). In addition, in assay [5], the inhibition is 2.8%. Further, the RAM network inhibition in assay [6] is 16.2% (active).

`CCN(CC)CCOc1c(Br)ccc2c1sc1nc3n(c(=O)c12)CCC3`: the figures for the growth inhibition in assay [1] and in assay [2] were -1.77% and 6.08%, respectively. Besides, the viability increase in assay [3] is -5.02%. Besides, in assay [4], the viability is 30.4%. The inhibition in assay [5] was 0.405%. The RAM network inhibition in assay [6] is 5.14%.

Regarding `CCOc1ccc(NC(=O)CSc2nnc(-c3ccccc3)n2N)cc1`, the growth inhibition in assay [1] is -8.33%; in assay [2], -0.575%. Besides, in assay [3], the viability increase was -6.71%. In addition, the viability in assay [4] is 93.8%. For the same compound, the inhibition in assay [5] was 0.495%. In addition, the RAM network inhibition in assay [6] was 2.18%.

As for `O=C(NCc1ccc2c(c1)OCO2)C1CCN(c2ccc(S(=O)(=O)N3CCCC3)cc2)CC1`, the growth inhibition in assay [1] was -20.2%; in assay [2], -1.93%. Besides, in assay [3], the viability increase was -6.29%. Also, in assay [4], the viability was 65.5%. For the same compound, the inhibition in assay [5] was 3.25%. Moreover, the RAM network inhibition in assay [6] is 4.72%.

As to `S=c1nc(-c2ccccc2)n(CCCN2CCOCC2)c2c1CCCC2`, the figures for the growth inhibition in assay [1] and in assay [2] were -2.74% and 23.8%, respectively. For the same compound, in assay [3], the viability increase was -4.35%. In addition, the viability in assay [4] is 103%. The inhibition in assay [5] is 0.18%. Also, the RAM network inhibition in assay [6] was 3.63%.

In the case of `O=C(Nc1ccc(Cl)cc1)c1ccncc1`, the growth inhibition in assay [1] is -11.5%; in assay [2], -3.32%. In addition, the viability increase in assay [3] is 0.18%. The viability in assay [4] is 106%. Further, in assay [5], the inhibition is 1.14%. Moreover, the RAM network inhibition in assay [6] was 6.15%.

Take `Clc1cccc(CSc2nnc([C@@H]3CCCN3)o2)c1`: the growth inhibition is -7.24% in assay [1] and -0.015% in assay [2]. In assay [3], the viability increase is -3.16%. The viability in assay [4] is 98.9%. The inhibition in assay [5] was -0.08%. Also, in assay [6], the RAM network inhibition is 0.26%.

For the compound `CCSc1nnc(NC(=O)C2CC=CCC2C(=O)O)s1` (stereo unspecified), the growth inhibition in assay [1] was -17.7%; in assay [2], -7.56%. Besides, the viability increase in assay [3] is -0.57%. The viability in assay [4] was 103%. Also, the inhibition in assay [5] is 0.665%. Further, the RAM network inhibition in assay [6] is 4%.

In the case of `COC(=O)c1cn(NC(=O)c2cnccn2)c(=O)c2ccccc12`, the values for the growth inhibition in assay [1] and in assay [2] were -5.4% and 16.9%, respectively. The viability increase in assay [3] was 2.86%. Further, in assay [4], the viability is 27.8%. For the same compound, the inhibition in assay [5] is 1.15%. Moreover, the RAM network inhibition in assay [6] is -0.31%.

Regarding `CN(C)/C=N/c1c(C#N)cnn1-c1nc2ccccc2s1`, the growth inhibition was -9.66% in assay [1] and 6.79% in assay [2]. Also, the viability increase in assay [3] is -3.38%. The viability in assay [4] was 102%. For the same compound, the inhibition in assay [5] was 1.28%. The RAM network inhibition in assay [6] is 4.53%.

Take `CC(=O)c1ccc(NC(=O)CSc2nnc(NC(=O)CN3CCOCC3)s2)cc1`: the growth inhibition was 8.22% in assay [1] and 7.59% in assay [2]. Further, the viability increase in assay [3] was -1.64%. For the same compound, the viability in assay [4] was 102%. In addition, the inhibition in assay [5] is 2.19%. Moreover, the RAM network inhibition in assay [6] is 0.62%.
